Laboratory results taken from ChEMBL document CHEMBL2046427, “Nonhematotoxic naphthalene diimide modified by polyamine: synthesis and biological evaluation” (J Med Chem, 2012).
The source made the active and inactive calls. The calls are words filed in the database; no cut-off is given here.

Legend:
Mus musculus [1] = assay: Toxicity in mouse H22 cells bearing Kunming mouse assessed as decrease in platelet number at 0.2 mg/kg, iv administered for 7 days measured on day 8 relative to vehicle treated control; assay type: organism-based; set-up: dose 0.2 mg/kg, route intravenous; conditions: in vivo, 168 h
Method in brief: (§1)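 Tumour-bearing Kunming mice (10/group) dosed iv daily for 7 days, then killed on day 8. Blood and bone marrow counted on a Coulter counter for platelets, RBC, WBC and marrow cells. Spleen and thymus weighed; organ index (%) = (organ weight/body weight) × 100. Mean ± SD; Student's t test or ANOVA with q test versus saline.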

Mus musculus [2] = assay: Toxicity in mouse H22 cells bearing Kunming mouse assessed as decrease in white blood cells number at 0.2 mg/kg, iv administered for 7 days measured on day 8 relative to vehicle treated control; assay type: organism-based; set-up: dose 0.2 mg/kg, route intravenous; conditions: in vivo, 168 h; method in brief: as §1
Mus musculus [3] = assay: Toxicity in mouse H22 cells bearing Kunming mouse assessed as weight loss at 0.2 mg/kg, iv administered for 7 days measured on day 8 relative to vehicle treated control; assay type: organism-based; set-up: dose 0.2 mg/kg, route intravenous; conditions: in vivo, 168 h
Method in brief: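 Body weight tracked during 7 consecutive days of daily iv dosing in tumour-bearing Kunming mice, with saline controls; animals killed on day 8.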

Mus musculus [4] = assay: Toxicity in mouse H22 cells bearing Kunming mouse assessed as change in spleen index number at 0.2 mg/kg, iv administered for 7 days measured on day 8 relative to vehicle treated control; assay type: organism-based; set-up: dose 0.2 mg/kg, route intravenous; conditions: in vivo, 168 h; method in brief: as §1
Mus musculus [5] = assay: Toxicity in mouse H22 cells bearing Kunming mouse assessed pathological changes in kidney at 0.2 mg/kg, iv administered for 7 days measured on day 8 by hematoxylin and eosin staining relative to vehicle treated control; assay type: organism-based; set-up: dose 0.2 mg/kg, route intravenous; conditions: in vivo, 168 h
HepG2 [6] = assay: Cytotoxicity against human HepG2 cells assessed as mitochondrial permeability augmentation after 48 hrs by fluorescence-based high-content screening assay; assay type: functional, cell-based
Method in brief: (§2)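 HepG2 seeded 5 × 10³/well; after 12 h treated at 1, 5, 10, 15 and 30 μM for 48 h. Multiparameter cytotoxicity kit staining imaged by high-content screening: Hoechst 33342 for nuclear morphology, permeability dye (green nuclei) for membrane integrity, mitochondrial potential dye, and a weak-base dye for lysosomal mass/pH.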

HepG2 [7] = assay: Cytotoxicity against human HepG2 cells assessed as decrease in mitochondrial membrane potential after 48 hrs by fluorescence-based high-content screening assay; assay type: functional, cell-based; method in brief: as §2
Mus musculus [8] = assay: Toxicity in mouse H22 cells bearing Kunming mouse assessed pathological changes in liver at 0.2 mg/kg, iv administered for 7 days measured on day 8 by hematoxylin and eosin staining relative to vehicle treated control; assay type: organism-based; set-up: dose 0.2 mg/kg, route intravenous; conditions: in vivo, 168 h
H22 [9] = assay: Antitumor activity against mouse H22 cells xenografted in Kunming mouse assessed as median survival time at 0.2 […], iv administered 24 hrs post-tumor injection for 7 days (reference value: 12.7 +/- 2.5 days); assay type: functional
Method in brief: (§3)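 Kunming mice bearing H22 cells; iv (caudal vein) dosing or physiologic saline control started 24 h after inoculation and given for 7 consecutive days. Median survival time recorded per group; activity judged as increase in lifespan versus saline control.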

HepG2 [10] = assay: Cytotoxicity in human HepG2 cells assessed as gain in lysosomal mass/pH at 10 uM after 48 hrs by fluorescence-based high-content screening assay; assay type: functional, cell-based
HepG2 [11] = assay: Cytotoxicity in human HepG2 cells assessed as loss of cell membrane integrity at 10 uM after 48 hrs by fluorescence-based high-content screening assay; assay type: functional
H22 [12] = assay: Antitumor activity against mouse H22 cells xenografted in Kunming mouse assessed as tumor growth inhibition at 0.2 mg/kg, iv administered on day 8 post-tumor injection for 7 days measured on day 16 relative to vehicle treated control; assay type: functional; conditions: read-out: GI
Method in brief: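 Male Kunming mice, 5 weeks, 18−22 g, injected sc with 2 × 10⁶ H22 cells. From day 8, randomized groups got caudal vein injection (0.2 or 5 mg/kg, or physiologic saline) for 7 consecutive days. On day 16 tumours excised and weighed; inhibitory rate (%) = [(A − B)/A] × 100 using mean tumour weights of control (A) and treated (B). Tumours formalin-fixed, H&E-stained.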

H22 [13] = assay: Antimetastatic activity against mouse H22 cells xenografted in Kunming mouse assessed as decrease in lung metastasis focuses at 0.2 mg/kg, iv administered on day 11 post-tumor injection for 7 days measured on day 18 relative to vehicle treated control; assay type: functional, organism-based; set-up: dose 0.2 mg/kg
H22 [14] = assay: Antitumor activity against mouse H22 cells xenografted in Kunming mouse assessed as median survival time at 0.2 […], iv administered 24 hrs post-tumor injection for 7 days relative to vehicle treated control; assay type: functional; method in brief: as §3
HepG2 [15] = assay: Induction of apoptosis in human HepG2 cells assessed as caspase 3 activation at 10 uM after 48 hrs by indirect immunofluorescence method; assay type: functional, cell-based
Method in brief: (§4)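 HepG2 in 24-well plates treated at 10 μM for 48 h, harvested and stained with annexin V–FITC/propidium iodide kit or cleaved caspase 3 indirect immunofluorescence. Imaging by high-content screening with target-activation analysis; comparison against control.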

Mus musculus [16] = assay: Hematotoxicity in mouse H22 cells bearing Kunming mouse assessed as decrease in bone marrow cell numbers at 0.2 mg/kg, iv administered for 7 days measured on day 8 relative to vehicle treated control; assay type: organism-based; set-up: dose 0.2 mg/kg, route intravenous; conditions: in vivo, 168 h; method in brief: as §1
HepG2 [17] = assay: Cytotoxicity in human HepG2 cells assessed as decrease in mitochondrial membrane potential at 10 uM after 48 hrs by fluorescence-based high-content screening assay; assay type: functional, cell-based
H22 [18] = assay: Antimetastatic activity against mouse H22 cells xenografted in Kunming mouse assessed as tumor weight at 0.2 mg/kg, iv administered on day 11 post-tumor injection for 7 days measured on day 18 (reference value: 0.34 +/- 0.15 g); assay type: functional
H22 [19] = assay: Antimetastatic activity against mouse H22 cells xenografted in Kunming mouse assessed as decrease in lung tumor burden at 0.2 mg/kg, iv administered on day 11 post-tumor injection for 7 days measured on day 18 relative to vehicle treated control; assay type: functional, organism-based; set-up: dose 0.2 mg/kg
MDA-MB-231 = assay: Cytotoxicity against human MDA-MB-231 cells after 48 hrs by MTT assay; assay type: functional, cell-based; conditions: MDA-MB-231, 48 h
Method in brief: (§5)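 MTT conversion assay at 37 °C, 5% CO₂. […] Inhibition relative to untreated cells as 100%; IC50 by linear regression, mean of three independent experiments.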

HCT-116 = assay: Cytotoxicity against human HCT116 cells after 48 hrs by MTT assay; assay type: functional, cell-based; conditions: HCT-116, 48 h; method in brief: as §5
HepG2 [20] = assay: Cytotoxicity against human HepG2 cells assessed as cell nuclear shrinkage after 48 hrs by Hoechst 33342-based fluorescence-based high-content screening assay; assay type: functional; method in brief: as §2
HepG2 [21] = assay: Cytotoxicity against human HepG2 cells after 48 hrs by MTT assay; assay type: functional, cell-based; conditions: HepG2, 48 h; method in brief: as §5
H22 [22] = assay: Antitumor activity against mouse H22 cells xenografted in Kunming mouse assessed as decrease in cell survival at 0.2 mg/kg, iv administered on day 8 post-tumor injection for 7 days measured on day 16 by hematoxylin and eosin staining relative to vehicle treated control; assay type: functional, organism-based; set-up: dose 0.2 mg/kg
HepG2 [23] = assay: Cytotoxicity against human HepG2 cells assessed as acruement in lysosomal mass/pH after 48 hrs by fluorescence-based high-content screening assay; assay type: functional, cell-based; method in brief: as §2
HepG2 [24] = assay: Induction of apoptosis in human HepG2 cells assessed as phosphatidylserine externalisation at 10 uM after 48 hrs by annexinV/FITC-based high-content screening assay; assay type: functional, cell-based; method in brief: as §4
Mus musculus [25] = assay: Toxicity in mouse H22 cells bearing Kunming mouse assessed as change in thymus index number at 0.2 mg/kg, iv administered for 7 days measured on day 8 relative to vehicle treated control; assay type: organism-based; set-up: dose 0.2 mg/kg, route intravenous; conditions: in vivo, 168 h; method in brief: as §1
Mus musculus [26] = assay: Toxicity in mouse H22 cells bearing Kunming mouse assessed pathological changes in spleen at 0.2 mg/kg, iv administered for 7 days measured on day 8 by hematoxylin and eosin staining relative to vehicle treated control; assay type: organism-based; set-up: dose 0.2 mg/kg, route intravenous; conditions: in vivo, 168 h
HepG2 [27] = assay: Cytotoxicity in human HepG2 cells assessed as mitochondrial membrane damage at 10 uM after 48 hrs by fluorescence-based high-content screening assay; assay type: functional, cell-based
HepG2 [28] = assay: Induction of apoptosis in human HepG2 cells assessed as reactive oxygen species generation at 10 uM after 48 hrs by […]-based staining; assay type: functional, cell-based
Method in brief: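 HepG2 given 10 μM for 48 h; intracellular ROS by DCFH-DA staining imaged by high-content screening, compared with untreated control.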

Mus musculus [29] = assay: Toxicity in mouse H22 cells bearing Kunming mouse assessed pathological changes in lung at 0.2 mg/kg, iv administered for 7 days measured on day 8 by hematoxylin and eosin staining relative to vehicle treated control; assay type: organism-based; set-up: dose 0.2 mg/kg, route intravenous; conditions: in vivo, 168 h
Mus musculus [30] = assay: Toxicity in mouse H22 cells bearing Kunming mouse assessed as decrease in red blood cells number at 0.2 mg/kg, iv administered for 7 days measured on day 8 relative to vehicle treated control; assay type: organism-based; set-up: dose 0.2 mg/kg, route intravenous; conditions: in vivo, 168 h; method in brief: as §1
Mus musculus [31] = assay: Toxicity in mouse H22 cells bearing Kunming mouse assessed pathological changes in heart at 0.2 mg/kg, iv administered for 7 days measured on day 8 by hematoxylin and eosin staining relative to vehicle treated control; assay type: organism-based; set-up: dose 0.2 mg/kg, route intravenous; conditions: in vivo, 168 h
Mus musculus [32] = assay: Toxicity in mouse H22 cells bearing Kunming mouse assessed pathological changes in brain at 0.2 mg/kg, iv administered for 7 days measured on day 8 by hematoxylin and eosin staining relative to vehicle treated control; assay type: organism-based; set-up: dose 0.2 mg/kg, route intravenous; conditions: in vivo, 168 h

Cl.NCCCNCCCCNCCCN1C(=O)c2ccc3c4c(ccc(c24)C1=O)C(=O)N(CCCNCCCCNCCCN)C3=O
Activity (Mus musculus [1]): Non-toxic
Activity (Mus musculus [2]): Non-toxic
Activity (Mus musculus [3]): Non-toxic
Activity (Mus musculus [4]): Non-toxic
Activity (Mus musculus [5]): Non-toxic
Activity (HepG2 [6]): Dose-dependent effect
Activity (HepG2 [7]): Dose-dependent effect
Activity (Mus musculus [8]): Non-toxic
MST (H22 [9]): 29.8 days
Activity (HepG2 [10]): Active
Activity (HepG2 [11]): Active
inhibition in vivo at 0.2 mg/kg (H22 [12]): 51.8%
Activity (H22 [13]): Active
Ratio (H22 [14]): 2.3
Activity (HepG2 [15]): Active
Activity (Mus musculus [16]): Non-toxic
Activity (HepG2 [17]): Active
Activity (H22 [18]): 0.17 g
Activity (H22 [19]): Active
IC50 (MDA-MB-231): 450 nM
IC50 (HCT-116): 130 nM
Activity (HepG2 [20]): Dose-dependent effect
IC50 (HepG2 [21]): 1220 nM
Activity (H22 [22]): Active
Activity (HepG2 [23]): Dose-dependent effect
Activity (HepG2 [24]): Active
Activity (Mus musculus [25]): Non-toxic
Activity (Mus musculus [26]): Non-toxic
Activity (HepG2 [27]): Active
Activity (HepG2 [28]): Active
Activity (Mus musculus [29]): Non-toxic
Activity (Mus musculus [30]): Non-toxic
Activity (Mus musculus [31]): Non-toxic
Activity (Mus musculus [32]): Non-toxic
